Results of several laboratories.
Target: Serine/threonine-protein kinase D3 (PRKD3, Homo sapiens, UniProt O94806)
Sequence (O94806 1-890, as in one of the studies): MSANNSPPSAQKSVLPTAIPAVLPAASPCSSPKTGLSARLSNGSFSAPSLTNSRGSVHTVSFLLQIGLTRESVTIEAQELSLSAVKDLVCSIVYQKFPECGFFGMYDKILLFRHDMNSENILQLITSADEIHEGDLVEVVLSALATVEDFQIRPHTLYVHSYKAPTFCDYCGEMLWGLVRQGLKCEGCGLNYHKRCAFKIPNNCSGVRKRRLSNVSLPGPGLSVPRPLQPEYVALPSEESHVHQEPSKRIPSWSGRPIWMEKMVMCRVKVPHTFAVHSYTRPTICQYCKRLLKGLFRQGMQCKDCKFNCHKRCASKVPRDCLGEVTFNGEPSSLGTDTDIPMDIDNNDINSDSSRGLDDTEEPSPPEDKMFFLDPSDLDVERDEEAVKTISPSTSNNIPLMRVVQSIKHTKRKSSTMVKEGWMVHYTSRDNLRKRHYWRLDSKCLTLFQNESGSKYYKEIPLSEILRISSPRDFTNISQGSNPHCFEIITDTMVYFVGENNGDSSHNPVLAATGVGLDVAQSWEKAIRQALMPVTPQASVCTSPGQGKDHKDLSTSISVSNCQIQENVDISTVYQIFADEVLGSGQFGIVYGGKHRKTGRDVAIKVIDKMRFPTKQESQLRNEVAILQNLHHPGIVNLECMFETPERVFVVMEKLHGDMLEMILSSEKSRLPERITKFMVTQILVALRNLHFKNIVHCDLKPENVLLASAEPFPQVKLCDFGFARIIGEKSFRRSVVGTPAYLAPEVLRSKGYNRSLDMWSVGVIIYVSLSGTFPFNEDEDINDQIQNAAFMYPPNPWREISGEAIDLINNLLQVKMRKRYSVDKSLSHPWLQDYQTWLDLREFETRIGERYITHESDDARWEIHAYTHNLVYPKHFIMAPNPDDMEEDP

With `COc1cc2ncnc(Nc3ccc(Oc4ccccc4)c(C)c3C)c2cc1OC` the inhibition was 8% (enzyme activity, inhibitor; 1 µM).
With `COc1cc(Cl)c(C(=O)N[C@@H](CN[C@H]2CC[C@@H](N)CC2)Cc2ccc(C#N)cc2)cc1-c1ccc(CN[C@H](C)c2ccc(C)cc2)o1` the remaining activity was 93% (enzyme activity, inhibitor; 1 µM).
`N#CCCc1ccc2c(c1)-c1[nH]c3ccc([N+](=O)[O-])cc3c1CC(=O)N2` has a remaining signal of 84% (cell-free assay; 0.5 µM).
For `c1ccc(CNc2nc(N3CCOc4ccccc43)nc3c2CCCC3)cc1`, the inhibition was 2.8% (target engagement in cells, inhibitor, chemoproteomics; 20 mM).
`O=C(Nc1ccc(Oc2ccc(F)cc2)cc1)N1CCc2ncccc2[C@H]1c1ccc(F)cc1` gave a remaining binding of 98% (cell-free assay, competition with immobilised ligand; 1 µM).
For `O=C1Nc2ccc(Cl)cc2C1=Cc1cc(Cl)c(O)c(Cl)c1`, the remaining signal was 80.7% (cell-free assay; 0.5 µM).
With `Cc1nc(Cc2cccc(C(F)(F)F)c2)sc1-c1ccc(C(N)=O)nc1` the remaining binding was 97% (cell-free assay, competition with immobilised ligand; 1 µM).
With `CC/C(=N\NC(=O)NCc1cccc(O)c1)c1ccc(O)c(C)c1O` the inhibition was 2.2% (enzyme activity, inhibitor; 0.1 µM).
`O=C(NC[C@@H]1[C@H]2CN(C(=O)OCc3cc(C(F)(F)F)cc(C(F)(F)F)c3)C[C@@H]12)c1ccc2[nH]nnc2c1` has a remaining binding of 83% (cell-free assay, competition with immobilised ligand; 1 µM).
`Cc1ccc(C(=O)NCc2ccsc2)cc1C#Cc1cn(C(C)C)c2ncnc(N)c12` has an activity vs control of 101% (enzyme activity, inhibitor; 1 µM).
For `CNc1cc(Oc2cc(C(=O)Nc3cc(N4CCN(C)CC4)cc(C(F)(F)F)c3)ccc2C)ncn1`, the inhibition was -19.8% (target engagement in cells, inhibitor, chemoproteomics; Huh-7; 1 µM).
For `CN(C)CC#Cc1ccc(OCCCc2sc(N3CCc4cccc(C(=O)Nc5nc6ccccc6s5)c4C3)nc2C(=O)O)c(F)c1`, the remaining binding was 93% (cell-free assay, competition with immobilised ligand; 1 µM).
The ΔTm of `CN1CCC2(CC1)NC(=O)c1c(c3ccc(Cl)c(Cl)c3n1C)C2C#N` (racemic) is reported as 2 °C (thermal stability, DSF; 10 µM).
The remaining binding of `CSc1cccnc1N1CCN(Cc2nc3ccccc3[nH]2)CC1` is reported as 100% (cell-free assay, competition with immobilised ligand; 1 µM).
With `N#CC1c2c([nH]c3c(Cl)c(Cl)ccc23)C(=O)NC12CCCCC2` (racemic) the ΔTm was 0.9 °C (thermal stability, DSF; 10 µM).
`Cc1sc(C(=O)NC2COC2)cc1-n1cc(NC(=O)Nc2c(F)cccc2Cl)cn1` gave a remaining activity of 105% (enzyme activity, inhibitor; 10 µM).
